Results on 17 compounds are retold here after paper PMC10866054 (Journal of Enzyme Inhibition and Medicinal Chemistry, 2024).

Data set [1] deals with PC-3. The data set is described as follows: MTT cytotoxicity, PC-3. The data set is classed as cell-based, human. To be noted: for IC50: read-out: Cytotoxic activity IC50, PC-3, MTT, mean ± SD of three experiments; for fold superior to IC50 of the erlotinib, PC-3: PC-3 cell line, vs erlotinib.
Data set [2] concerns the target PI3Kβ (p110β/p85α) (Homo sapiens, UniProt P42338). The data set is described as follows: PI3Kβ Assay Kit. The data set is classed as biochemical.
Data set [3] has as its system MDA-MB-231. The data set can be described thus: MTT cytotoxicity, MDA-MB-231. The data set is classed as cell-based. To be noted: Homo sapiens, MDA-MB-231, read-out: Cytotoxic activity IC50, MDA-MB-231.
Data set [4] deals with BAX. The data set can be described thus: RT-qPCR gene expression of BAX in PC-3 cells. It is filed as cell-based, human. Particulars: PC-3 cells treated at IC50, vs untreated PC-3. An outline of the steps: (§1)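 Control and treated cells (1×10^5) were trypsinised, spun at 5000 rpm and washed in PBS. Total RNA was isolated and cDNA synthesised. Gene-specific mRNA was measured by qPCR with IDT-designed primers, with a GAPDH primer pair included. Expression was given relative to untreated control cells.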

Data set [5] concerns P53. The data set is described as follows: RT-qPCR gene expression of P53 in PC-3 cells. To be noted: PC-3 cells treated at IC50, vs untreated PC-3. It is filed as cell-based, human. A digest of the protocol:
as §1

Data set [6] in a line: MTT cytotoxicity, normal prostate epithelial cells. The data set is classed as cell-based. To be noted: human, HPrEC normal primary prostate epithelial cells.
Data set [7] deals with PI3Kγ (Homo sapiens, UniProt P48736). The data set is described as follows: PI3K isoform ELISA kit, PI3Kγ. It is filed as biochemical. (An ELISA detects its analyte on a solid surface through an enzyme-linked reagent.)
The test system of data set [8] is m-TOR. The data set is described as follows: RT-qPCR gene expression of m-TOR in PC-3 cells. It is filed as cell-based, human. Particulars: PC-3 cells treated at IC50 3.56 µM, compared to untreated cells. An outline of the steps: as §1
The test system of data set [9] is BCl-2. The data set can be described thus: RT-qPCR gene expression of BCl-2 in PC-3 cells. The data set is classed as cell-based, human. Particulars: PC-3 cells treated at IC50, vs untreated PC-3. An outline of the steps: as §1
Data set [10] deals with PC-3 cells. The data set is described as follows: Cell cycle analysis. It is filed as cell-based, human. Particulars: compound at IC50, 24 h.
Data set [11] deals with caspase 3. The data set can be described thus: RT-qPCR gene expression of caspase 3 in PC-3 cells. To be noted: PC-3 cells treated at IC50, vs untreated PC-3. It is filed as cell-based, human. An outline of the steps: as §1
Data set [12] concerns the target PI3Kα (Homo sapiens, UniProt P42336). The data set is described as follows: PI3K isoform ELISA kit, PI3Kα. To be noted: mean ± SD of three experiments. The data set is classed as biochemical.
Data set [13] has as its system AKT. The data set can be described thus: RT-qPCR gene expression of AKT in PC-3 cells. Particulars: PC-3 cells treated at IC50 3.56 µM, compared to untreated cells. It is filed as cell-based, human. A digest of the protocol:
as §1
(In general: In qPCR the cycle at which signal appears reflects the starting amount.)

In data set [14] the target is PI3Kδ (Homo sapiens, UniProt O00329). The data set is described as follows: PI3K isoform ELISA kit, PI3Kδ. It is filed as biochemical.
Chain of PI3Kδ (O00329 whole entry, canonical isoform): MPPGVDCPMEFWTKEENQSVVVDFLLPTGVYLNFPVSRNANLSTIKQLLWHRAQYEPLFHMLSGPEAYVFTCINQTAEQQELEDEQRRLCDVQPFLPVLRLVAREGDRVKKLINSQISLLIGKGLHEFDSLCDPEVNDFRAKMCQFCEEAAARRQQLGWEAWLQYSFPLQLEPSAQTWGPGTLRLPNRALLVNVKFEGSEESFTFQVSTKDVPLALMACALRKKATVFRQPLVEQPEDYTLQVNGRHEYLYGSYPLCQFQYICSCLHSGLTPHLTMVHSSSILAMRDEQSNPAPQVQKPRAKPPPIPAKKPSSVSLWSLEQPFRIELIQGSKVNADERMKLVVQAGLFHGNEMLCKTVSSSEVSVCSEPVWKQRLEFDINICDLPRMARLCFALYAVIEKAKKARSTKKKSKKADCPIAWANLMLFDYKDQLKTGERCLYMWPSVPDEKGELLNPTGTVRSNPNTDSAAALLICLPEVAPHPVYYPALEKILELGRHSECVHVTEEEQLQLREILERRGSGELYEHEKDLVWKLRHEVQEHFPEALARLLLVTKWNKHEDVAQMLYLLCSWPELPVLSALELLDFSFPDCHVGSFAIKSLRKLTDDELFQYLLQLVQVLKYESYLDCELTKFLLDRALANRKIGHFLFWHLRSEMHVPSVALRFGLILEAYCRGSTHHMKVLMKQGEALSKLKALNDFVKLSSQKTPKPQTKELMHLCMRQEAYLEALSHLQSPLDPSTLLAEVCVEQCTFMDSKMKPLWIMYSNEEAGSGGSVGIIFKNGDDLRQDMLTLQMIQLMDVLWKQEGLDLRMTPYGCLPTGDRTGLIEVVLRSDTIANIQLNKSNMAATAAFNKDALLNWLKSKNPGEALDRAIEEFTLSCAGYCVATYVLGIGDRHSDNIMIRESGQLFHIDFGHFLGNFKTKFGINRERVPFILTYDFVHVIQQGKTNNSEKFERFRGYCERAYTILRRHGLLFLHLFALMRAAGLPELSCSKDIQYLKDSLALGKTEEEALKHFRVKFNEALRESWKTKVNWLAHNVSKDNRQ
Chain of PI3Kδ (P27986 whole entry partner, canonical isoform): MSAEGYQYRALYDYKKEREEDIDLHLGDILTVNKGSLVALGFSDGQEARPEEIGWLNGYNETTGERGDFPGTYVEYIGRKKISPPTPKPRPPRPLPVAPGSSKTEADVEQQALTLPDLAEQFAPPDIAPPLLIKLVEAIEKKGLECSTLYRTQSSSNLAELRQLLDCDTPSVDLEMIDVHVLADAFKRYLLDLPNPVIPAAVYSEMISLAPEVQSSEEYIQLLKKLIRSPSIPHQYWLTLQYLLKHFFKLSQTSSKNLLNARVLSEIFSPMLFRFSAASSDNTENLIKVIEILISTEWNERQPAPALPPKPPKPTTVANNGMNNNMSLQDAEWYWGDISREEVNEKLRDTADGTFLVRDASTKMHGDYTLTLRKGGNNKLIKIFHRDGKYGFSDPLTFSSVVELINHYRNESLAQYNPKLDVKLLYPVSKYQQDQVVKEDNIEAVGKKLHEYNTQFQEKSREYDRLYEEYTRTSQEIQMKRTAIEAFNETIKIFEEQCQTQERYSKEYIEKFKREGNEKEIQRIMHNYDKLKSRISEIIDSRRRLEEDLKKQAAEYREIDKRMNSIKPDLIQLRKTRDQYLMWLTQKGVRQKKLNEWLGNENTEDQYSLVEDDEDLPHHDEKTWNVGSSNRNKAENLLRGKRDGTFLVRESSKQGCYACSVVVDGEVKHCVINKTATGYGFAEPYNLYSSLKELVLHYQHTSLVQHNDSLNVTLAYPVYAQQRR
Data set [15] relates to PC-3 cells. The data set is described as follows: Annexin V/propidium iodide staining for apoptosis. The data set is classed as cell-based, human.
For data set [16], the system named is HEPG-2. The data set can be described thus: MTT cytotoxicity, HEPG-2. It is filed as cell-based, human. To be noted: for IC50: Homo sapiens, HepG2, read-out: Cytotoxic activity IC50, HEPG-2.
Data set [17] addresses EGFR (Homo sapiens, UniProt P00533). The data set is described as follows: EGFR Kinase Assay Kit. It is filed as biochemical.
The subject of data set [18] is HCT-116. The data set is described as follows: MTT cytotoxicity, HCT-116. The data set is classed as cell-based. Particulars: Homo sapiens, HCT-116, read-out: Cytotoxic activity IC50, HCT-116.
Data set [19] has as its system caspase 8. The data set is described as follows: RT-qPCR gene expression of caspase 8 in PC-3 cells. The data set is classed as cell-based, human. To be noted: PC-3 cells treated at IC50, vs untreated PC-3. A digest of the protocol: as §1

Chain of PI3Kβ (p110β/p85α) (P42338 whole entry): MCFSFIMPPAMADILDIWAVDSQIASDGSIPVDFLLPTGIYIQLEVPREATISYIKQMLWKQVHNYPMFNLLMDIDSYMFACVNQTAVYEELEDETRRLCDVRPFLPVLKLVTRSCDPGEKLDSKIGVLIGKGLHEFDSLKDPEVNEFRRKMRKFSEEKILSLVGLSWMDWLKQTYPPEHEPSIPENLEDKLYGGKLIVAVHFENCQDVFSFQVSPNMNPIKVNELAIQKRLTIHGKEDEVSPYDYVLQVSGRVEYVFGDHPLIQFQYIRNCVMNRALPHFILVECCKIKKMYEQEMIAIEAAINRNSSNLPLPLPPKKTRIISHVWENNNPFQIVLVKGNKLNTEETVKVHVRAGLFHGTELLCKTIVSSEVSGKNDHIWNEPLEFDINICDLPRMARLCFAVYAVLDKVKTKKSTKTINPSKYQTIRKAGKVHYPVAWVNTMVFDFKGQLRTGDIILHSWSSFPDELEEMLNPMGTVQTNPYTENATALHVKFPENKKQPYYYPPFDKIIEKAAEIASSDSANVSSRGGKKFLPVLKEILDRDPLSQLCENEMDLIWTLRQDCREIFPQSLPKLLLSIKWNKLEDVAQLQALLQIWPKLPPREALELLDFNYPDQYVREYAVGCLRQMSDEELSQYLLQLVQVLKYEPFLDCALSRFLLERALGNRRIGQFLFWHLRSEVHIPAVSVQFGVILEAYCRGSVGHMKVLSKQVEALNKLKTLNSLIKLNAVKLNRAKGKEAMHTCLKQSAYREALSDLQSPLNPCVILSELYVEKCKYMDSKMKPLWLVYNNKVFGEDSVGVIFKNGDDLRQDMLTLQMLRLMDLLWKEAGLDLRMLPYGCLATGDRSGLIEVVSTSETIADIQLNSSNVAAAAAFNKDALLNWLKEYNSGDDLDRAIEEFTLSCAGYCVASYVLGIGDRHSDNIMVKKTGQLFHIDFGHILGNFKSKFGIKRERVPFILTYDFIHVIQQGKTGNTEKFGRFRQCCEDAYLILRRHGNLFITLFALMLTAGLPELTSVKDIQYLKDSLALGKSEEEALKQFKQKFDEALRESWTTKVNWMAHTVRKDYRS
Chain of PI3Kβ (p110β/p85α) (P27986 whole entry partner): as the sequence (P27986 whole entry partner, canonical isoform) above
Chain of EGFR (P00533 25-1210): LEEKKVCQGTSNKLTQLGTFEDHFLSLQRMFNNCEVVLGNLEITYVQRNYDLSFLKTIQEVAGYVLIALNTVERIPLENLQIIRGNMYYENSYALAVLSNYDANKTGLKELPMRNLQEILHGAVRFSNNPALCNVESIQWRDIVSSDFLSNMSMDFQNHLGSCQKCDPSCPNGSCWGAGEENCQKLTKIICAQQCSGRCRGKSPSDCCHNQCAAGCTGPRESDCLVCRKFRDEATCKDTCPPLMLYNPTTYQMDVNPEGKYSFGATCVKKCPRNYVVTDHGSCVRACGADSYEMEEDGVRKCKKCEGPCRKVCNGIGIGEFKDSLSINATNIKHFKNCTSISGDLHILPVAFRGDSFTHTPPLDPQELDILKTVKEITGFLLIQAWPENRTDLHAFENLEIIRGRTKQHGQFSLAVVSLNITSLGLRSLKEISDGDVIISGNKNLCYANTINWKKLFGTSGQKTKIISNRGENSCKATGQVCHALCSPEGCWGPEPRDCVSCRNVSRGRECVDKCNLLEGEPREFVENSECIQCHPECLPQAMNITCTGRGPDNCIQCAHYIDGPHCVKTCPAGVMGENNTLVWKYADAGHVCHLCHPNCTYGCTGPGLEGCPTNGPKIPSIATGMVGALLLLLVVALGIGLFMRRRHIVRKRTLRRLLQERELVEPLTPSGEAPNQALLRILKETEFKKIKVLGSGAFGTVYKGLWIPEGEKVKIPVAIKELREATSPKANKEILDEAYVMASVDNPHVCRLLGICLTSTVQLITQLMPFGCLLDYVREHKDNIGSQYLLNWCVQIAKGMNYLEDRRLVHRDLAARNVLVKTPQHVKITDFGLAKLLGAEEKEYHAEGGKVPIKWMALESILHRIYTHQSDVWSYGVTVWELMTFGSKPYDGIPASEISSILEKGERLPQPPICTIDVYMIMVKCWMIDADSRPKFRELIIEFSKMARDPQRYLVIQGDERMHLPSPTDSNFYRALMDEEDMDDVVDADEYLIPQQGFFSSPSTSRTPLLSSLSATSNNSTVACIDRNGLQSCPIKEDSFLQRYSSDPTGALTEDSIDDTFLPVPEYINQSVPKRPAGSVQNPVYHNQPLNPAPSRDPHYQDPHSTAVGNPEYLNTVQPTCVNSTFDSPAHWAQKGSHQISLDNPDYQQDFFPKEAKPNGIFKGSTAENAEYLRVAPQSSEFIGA

One may read the IC50 as the concentration that gives 50% inhibition. For “7-((amino-5-(isopropylthio)-4H-1,2,4-triazol-3-yl)methoxy)-3-ethyl-4,8-dimethyl-2H-chromen-2-one [Compound 8]”, the IC50 in [1] was > 50 µM.

Take `CCc1c(C)c2ccc(OCC(=O)NN=Cc3ccc([N+](=O)[O-])cc3)cc2oc1=O` [Compound 4a, 2-((3-Ethyl-4-methyl-2-oxo-2H-chromen-7-yl)oxy)-N'-(4-nitrobenzylidene) acetohydrazide]: the IC50 in [2] turned out to be 0.792 µM; in data set [3], 23.6 ± 0.36 µM. Moreover, the “fold superior to IC50 of the erlotinib, PC-3” value (“fold superior to IC50” below) in data set [1] was found to be 1.2 fold.

Take `Cc1c(Cc2ccccc2)c(=O)oc2c(C)c(OCC(=O)NN=Cc3ccco3)ccc12` [Compound 4b, 2-((3-Benzyl-4,8-dimethyl-2-oxo-2H-chromen-7-yl)oxy)-N'-(furan-2-ylmethylene)acetohydrazide]: the IC50 in data set [3] worked out at 11.8 ± 0.98 µM. The “fold superior to IC50” value in [1] was 1.36 fold.

With `Cc1c(Cc2ccccc2)c(=O)oc2c(C)c(OCC(=O)NN=Cc3ccccc3)ccc12` [Compound 4c, 2-((3-Benzyl-4,8-dimethyl-2-oxo-2H-chromen-7-yl)oxy)-N'-benzylideneacetohydrazide], the IC50 in [3] is 8.5 ± 0.85 µM.

On to `Cc1c(Cc2ccccc2)c(=O)oc2c(C)c(OCC(=O)NN=Cc3ccc(Cl)cc3)ccc12` [Compound 4d, 2-((3-Benzyl-4,8-dimethyl-2-oxo-2H-chromen-7-yl)oxy)-N'-(4-chlorobenzylidene)acetohydrazide], for which, in data set [3], the IC50 was > 50 µM.

Consider `Cc1c(Cc2ccccc2)c(=O)oc2c(C)c(OCC(=O)NN=Cc3ccc([N+](=O)[O-])cc3)ccc12` [Compound 4e, 2-((3-Benzyl-4,8-dimethyl-2-oxo-2H-chromen-7-yl)oxy)-N'-(4-nitrobenzylidene)acetohydrazide], for which the IC50 came to 0.992 µM in [2], 24.3 ± 2.28 µM in data set [3] and 23.1 ± 1.2 µM in data set [1].

In the case of `CC(=NNC(=O)COc1ccc2c(C)c(Cc3ccccc3)c(=O)oc2c1C)c1ccc(Br)cc1` [Compound 5, 2-((3-benzyl-4,8-dimethyl-2-oxo-2H-chromen-7-yl)oxy)-N'-(1-(4-bromophenyl)ethylidene)acetohydrazide], the IC50 in data set [2] worked out at 0.261 µM; in data set [3], 46.3 ± 2.7 µM; in data set [6], 95.5 ± 1.3 µM; in [7], 5.04 ± 0.21 µM; in [12], 2.89 ± 0.33 µM; in data set [14] it was 5.49 ± 0.29 µM. For the same compound, the IC50 in data set [16] came to 14.2 ± 1.2 µM; in [17], 0.181 µM; in data set [18], 19.8 ± 0.55 µM. Moreover, the “PI3Kβ inhibitory activity relative to LY294002” value in data set [2] (vs LY294002 as reference PI3Kβ inhibitor) is reported as “twofold”. Also, in data set [4], the “expression of BAX gene” value is 5.6 fold. Also, in data set [5], the “induced expression of P53 gene” value is reported as 3.83 fold. In addition, in data set [8], the “downregulation of m-TOR gene expression” value was 2.6 fold. The “downregulation of BCl-2 gene” value in data set [9] was 0.30 fold. For the same compound, the “percentage of cells in G1 phase” value in [10] came out at 52.09%. The “percentage of cells in G2/M phase” value in [10] amounted to 5.8%. In addition, the “percentage of cells in S phase” value in data set [10] is reported as 42.11%. Also, the “upregulation of caspase 3 gene” value in [11] was 5.40 fold. Further, the “downregulation of AKT gene expression” value in data set [13] came out at 2.5 fold. The “proportion of early apoptotic cells” value in data set [15] (compound at IC50, lower right quadrant) was found to be 22.62%. Also, the “proportion of late apoptotic cells” value in data set [15] (compound at IC50, upper right quadrant) is listed as 13.33%. The “fold superior to IC50” value in data set [1] amounted to 3.45 fold. The “cytotoxic activity times higher than erlotinib, HEPG-2” value in data set [16] (HEPG-2 cell line, vs erlotinib) is 1.5 times. In data set [19], the “upregulation of caspase 8 gene” value is on record as 2.96 fold.

Consider `CCNC(=S)NNC(=O)COc1ccc2c(C)c(CC)c(=O)oc2c1C` [Compound 6a, N-Ethyl-2-(2-((3-ethyl-4,8-dimethyl-2-oxo-2H-chromen-7-yl)oxy)acetyl)hydrazine-1-carbothioamide], for which the IC50 in data set [3] was > 50 µM.

For `C=CCNC(=S)NNC(=O)COc1ccc2c(C)c(CC)c(=O)oc2c1C` [Compound 6b, N-Allyl-2-(2-((3-ethyl-4,8-dimethyl-2-oxo-2H-chromen-7-yl)oxy)acetyl)hydrazine-1-carbothioamide], the IC50 in data set [3] is > 50 µM.

For the compound `CCc1c(C)c2ccc(OCC(=O)NNC(=S)Nc3ccccc3)c(C)c2oc1=O` [Compound 6c, 2-(2-((3-Ethyl-4,8-dimethyl-2-oxo-2H-chromen-7-yl)oxy)acetyl)-N-phenylhydrazine-1-carbothioamide], the IC50 in [3] was > 50 µM.

In the case of `CCc1c(C)c2ccc(OCc3nnc(S)n3N)c(C)c2oc1=O` [Compound 7, 7-((4-amino-5-mercapto-4H-1,2,4-triazol-3-yl)methoxy)-3-ethyl-4,8-dimethyl-2H-chromen-2-one], the 50% inhibitory concentration (IC50) in [3] was > 50 µM.

For `CCOc1ccc2c(C)c(CC)c(=O)oc2c1C` [Compound 9a, 7-Ethoxy-3-ethyl-4,8-dimethyl-2H-chromen-2-one], the IC50 in data set [3] is > 50 µM.

Take `CCCOc1ccc2c(C)c(CC)c(=O)oc2c1C` [Compound 9b, 3-Ethyl-4,8-dimethyl-7-propoxy-2H-chromen-2-one]: the IC50 in data set [3] is > 50 µM.

Take `C=CCOc1ccc2c(C)c(CC)c(=O)oc2c1C` [Compound 9d, 7-(Allyloxy)-3-ethyl-4,8-dimethyl-2H-chromen-2-one]: the IC50 in [3] was > 50 µM.

As to `CCc1c(C)c2ccc(OCC=Cc3ccccc3)c(C)c2oc1=O` [Compound 9e, 7-(Cinnamyloxy)-3-ethyl-4,8-dimethyl-2H-chromen-2-one], the IC50 in data set [3] is > 50 µM.

Turning to `C#Cc1cccc(Nc2ncnc3cc(OCCOC)c(OCCOC)cc23)c1` [Erlotinib, erlotinib, reference compound], the IC50 in data set [3] worked out at 11.1 ± 1.11 µM; in data set [6], 63.5 ± 5.56 µM; in data set [16], 22.1 ± 0.46 µM; in [18], 17.8 ± 1.15 µM.

Consider `O=c1cc(N2CCOCC2)oc2c(-c3ccccc3)cccc12` [LY294002, reference compound], for which the IC50 in data set [14] was 7.42 ± 0.36 µM.
